Series [1] relates to Rattus norvegicus. The series can be described thus: Antihypertensive activity in ip dosed spontaneously hypertensive Wistar kyoto rat assessed as reduction in diastolic arterial pressure administered for 6 hrs and measured every 30 mins post treatment by tail-cuff method. Format: functional, organism-based. The method in brief:
(§1)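 Male SHRs (8 weeks, 300 ± 25 g; 6 per group), given compound intraperitoneally once daily at 8 am in 0.5% (w/v) sodium carboxymethyl cellulose/DMSO 3/1 (v/v), 2 mL·kg⁻¹. Vehicle-treated SHR and WKY controls. SBP, DBP and heart rate were measured by tail-cuff on awake, restrained rats before dosing, then every 30 min for 6 h. Values are mean ± SD of four independent experiments.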

The nature of series [2]: Toxicity in Wistar kyoto rat assessed as central venous in liver at 10 mg/kg, ip administered for 14 days by H and E staining based assay. The format is organism-based. Conditions: in vivo, 336 h. The method in brief: (§2)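 WKY rats were given 10 mg·kg⁻¹ intraperitoneally daily for 14 days, with vehicle-treated controls. Liver and kidney were collected and fixed in 4% glutaraldehyde. Tissue was examined after HE staining by light microscopy and by transmission electron microscopy at 6000, 10000 and 20000-fold.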

Series [3] is described as follows: Toxicity in Wistar kyoto rat assessed as intact hepatic lobule structure at 10 mg/kg, ip administered for 14 days by H and E staining based assay. Format: organism-based. Conditions: in vivo, 336 h. In outline:
(§3)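 WKY rats were dosed intraperitoneally at 10 mg/kg daily for 14 days, using the 10% 1,3-propanediol vehicle, with a vehicle control group. Liver and kidney were collected and fixed immediately in 4% glutaraldehyde. Sections were stained with haematoxylin and eosin and scored for structural change under light microscopy.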

Series [4] is described as follows: Toxicity in Wistar kyoto rat assessed as swollen hepatocytes at 10 mg/kg, ip administered for 14 days by H and E staining based assay. The format is organism-based. As to conditions: in vivo, 336 h. The method in brief:
as §3

Series [5] can be described thus: Toxicity in Wistar kyoto rat assessed as swollen glomerular endothelial cells at 10 mg/kg, ip administered for 14 days by TEM assay. Format: organism-based. Conditions: in vivo, 336 h. In outline:
(§4)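 After 14 days of daily intraperitoneal dosing at 10 mg/kg in WKY rats, with vehicle controls, liver and kidney were fixed in 4% glutaraldehyde. Ultrastructure was examined by transmission electron microscopy at 6000-, 10000- and 20000-fold magnification.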

Series [6] in a line: Toxicity in Wistar kyoto rat assessed as light staining in cytoplasm of liver tissue at 10 mg/kg, ip administered for 14 days by H and E staining based assay. The format is organism-based. As to conditions: in vivo, 336 h. In outline: as §3
Series [7] can be described thus: Cardiotoxicity in SHR rat assessed as thin myocardial fiber formation at 10 mg/kg, ip administered for 14 days by H and E staining based microscopic assay. As to conditions: in vivo, 336 h. Format: toxicity, organism-based. In outline:
(§5)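 SHRs were given 10 mg·kg⁻¹ intraperitoneally per day for 14 consecutive days, with an ibuprofen comparator and a normal control. Myocardial tissue was then removed. Sections were HE-stained for light microscopy and also examined by transmission electron microscopy at 6000, 10000 and 20000-fold.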

Series [8] can be described thus: Toxicity in Wistar kyoto rat assessed as swollen proximal convoluted tubule cells at 10 mg/kg, ip administered for 14 days by H and E staining based assay. Format: organism-based. As to conditions: in vivo, 336 h. The method in brief:
as §3

Series [9] can be described thus: Toxicity in Wistar kyoto rat assessed as visible gaps in hepatocytes at 10 mg/kg, ip administered for 14 days by H and E staining based assay. Format: organism-based. As to conditions: in vivo, 336 h. The method in brief: as §3
A short description of series [10]: Toxicity in Wistar kyoto rat assessed as increase in lipid droplets in cytoplasm in liver tissue at 10 mg/kg, ip administered for 14 days by TEM assay. The format is organism-based. As to conditions: in vivo, 336 h. In outline: as §4
The nature of series [11]: Cardiotoxicity in SHR rat assessed as myocardial fibers thickening at 10 mg/kg, ip administered for 14 days by H and E staining based microscopic assay. Format: toxicity, organism-based. Conditions: in vivo, 336 h. In outline: as §5
A short description of series [12]: Toxicity in Wistar kyoto rat assessed as visible gaps in kidney tissue at 10 mg/kg, ip administered for 14 days by H and E staining based assay. As to conditions: in vivo, 336 h. Format: organism-based. In outline:
as §3

Series [13] can be described thus: Toxicity in Wistar kyoto rat assessed as swollen gastric cell at 10 mg/kg, ip administered for 14 days by H and E staining based optical microscopic method. Conditions: in vivo, 336 h. The format is organism-based. In outline:
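WKY rats, 3 per group, were dosed for 14 days, with the compound at 10 mg/kg per dose and the ibuprofen comparator at 6.1 mg/kg. Rats were anaesthetised with ether and killed by cervical dislocation. Stomach and intestine were sectioned at 5-10 µm, stained with haematoxylin and eosin, and examined by optical microscopy.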

The nature of series [14]: Toxicity in Wistar kyoto rat assessed as a large amount of exudation in glomerulus at 10 mg/kg, ip administered for 14 days by TEM assay. The format is organism-based. Conditions: in vivo, 336 h. In outline:
as §2

Series [15] is described as follows: Toxicity in Wistar kyoto rat assessed as loose cytoplasm in kidney tissue at 10 mg/kg, ip administered for 14 days by H and E staining based assay. The format is organism-based. Conditions: in vivo, 336 h. In outline:
as §3

Series [16] is described as follows: Toxicity in Wistar kyoto rat assessed as stromal hyperplasia at 10 mg/kg, ip administered for 14 days by TEM assay. Format: organism-based. As to conditions: in vivo, 336 h. The method in brief:
as §4

A short description of series [17]: Toxicity in Wistar kyoto rat assessed as hepatic sinus congestion at 10 mg/kg, ip administered for 14 days by H and E staining based assay. Format: organism-based. Conditions: in vivo, 336 h. The method in brief:
as §2

The nature of series [18]: Cardiotoxicity in SHR rat assessed as neatly arranged myocardial fibers at 10 mg/kg, ip administered for 14 days by H and E staining based microscopic assay. As to conditions: in vivo, 336 h. The format is toxicity, organism-based. In outline:
as §5

The test system of series [19] is Rattus norvegicus. The series can be described thus: Antihypertensive activity in spontaneously hypertensive Wistar kyoto rat assessed as reduction in systolic arterial pressure at 10 mg/kg, ip administered for 6 hrs and measured every 30 mins post treatment by tail-cuff method. The format is functional. In outline: as §1
For series [20], the system named is Rattus norvegicus. The series can be described thus: Antihypertensive activity in spontaneously hypertensive Wistar kyoto rat assessed as reduction in diastolic arterial pressure at 40 mg/kg, ip administered for 6 hrs and measured every 30 mins post treatment by tail-cuff method. Format: functional. The method in brief:
as §1

The subject of series [21] is Rattus norvegicus. The series can be described thus: Antihypertensive activity in spontaneously hypertensive Wistar kyoto rat assessed as reduction in diastolic arterial pressure at 20 mg/kg, ip administered for 6 hrs and measured every 30 mins post treatment by tail-cuff method. Format: functional. In outline:
as §1

Series [22] can be described thus: Toxicity in Wistar kyoto rat assessed as congestion in renal tissue at 10 mg/kg, ip administered for 14 days by H and E staining based assay. The format is organism-based. As to conditions: in vivo, 336 h. In outline:
as §2

Series [23] has as its system Rattus norvegicus. The series is described as follows: Antihypertensive activity in spontaneously hypertensive Wistar kyoto rat assessed as reduction in systolic arterial pressure at 20 mg/kg, ip administered for 6 hrs and measured every 30 mins post treatment by tail-cuff method. The format is functional. In outline: as §1
The test system of series [24] is Rattus norvegicus. The series can be described thus: Antihypertensive activity in spontaneously hypertensive Wistar kyoto rat assessed as reduction in diastolic arterial pressure at 10 mg/kg, ip administered for 6 hrs and measured every 30 mins post treatment by tail-cuff method. Format: functional. The method in brief:
as §1

For series [25], the system named is H9c2. The series is described as follows: Cytoprotective activity against H2O2-induced toxicity in rat H9c2 cells assessed as reduction in cell de-fromation at 10 to 80 uM pretreated with compound followed by H2O2 addition and measured after 1 to 8 hrs by giemsa staining based microscopic method. Format: functional. The method in brief:
(§6)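 H9c2 cells were injured with H₂O₂ (400 µM) for 1, 4 or 8 h to give light, medium and heavy damage, in the presence of compound at 10–80 µM. Acetaminophen or ibuprofen served as controls. Viability was measured as mean ± SD of three experiments. SOD and MDA contents were measured as mean ± SD of four experiments. Morphology was assessed by Giemsa staining under light microscopy.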

Series [26] relates to H9c2. The series is described as follows: Cytoprotective activity against H2O2-induced toxicity in rat H9c2 cells assessed as increase in cell repair at 10 to 80 uM pretreated with compound followed by H2O2 addition and measured after 1 to 8 hrs by giemsa staining based microscopic method. Format: functional. The method in brief:
as §6

In series [27] the test system is Rattus norvegicus. The series can be described thus: Cardioprotective activity in SHR rat assessed as change in myocardial disk dissociation at 10 mg/kg, ip administered for 14 days by TEM analysis. The format is functional, organism-based. In outline:
as §5

Series [28] has as its system Rattus norvegicus. The series is described as follows: Cardioprotective activity in SHR rat assessed as change in muscle fiber mitochondria at 10 mg/kg, ip administered for 14 days by TEM analysis. Format: functional, organism-based. The method in brief: as §5

The source made the active and inactive calls. The calls are words filed in the database; no cut-off is given here.

Regarding `CC(C)Cc1ccc(C(C)C(=O)Oc2ccc(C(N)=S)cc2)cc1` (stereo not drawn), the Activity entry is “Dose-dependent effect” in series [1]; “Toxic” in series [2]; “Non-Toxic” in series [3]; “Toxic” in series [4]; “Toxic” in series [5]; “Toxic” in [6]. Further, the Activity result in [7] was “Active”; in series [8], “Toxic”; in series [9], “Toxic”; in series [10], “Toxic”; in [11] it was “Active”; in series [12], “Toxic”. Moreover, the Activity result is given as “Non-Toxic” in series [13]; “Toxic” in [14]; “Toxic” in [15]; “Toxic” in series [16]; “Toxic” in series [17]; “Non-Toxic” in series [18].

With `CC(C)Cc1ccc(C(C)C(=O)Oc2ccc(-c3cc(=S)ss3)cc2)cc1` (stereo not drawn), the Systolic arterial pressure in [19] came to 142.9 mmHg. Besides, the Activity is 112.4 mmHg in series [20]; “Toxic” in series [2]; 115.1 mmHg in [21]; “Non-Toxic” in series [3]; “Toxic” in series [4]; “Toxic” in series [6]. In addition, the Activity result was “Toxic” in [9]; “Toxic” in [22]; 136.7 mmHg in series [23]; “Toxic” in series [15]; “Toxic” in series [17]. Also, the Diastolic arterial pressure in [24] amounted to 116.3 mmHg.

`CC(=O)Nc1ccc(OC(=O)CCCCC2CCSS2)cc1` (stereo not drawn): the Systolic arterial pressure in [19] turned out to be 139.1 mmHg. For the same molecule, the Activity result in series [1] is “Dose-dependent effect”; in series [20], 99.4 mmHg; in [21] it was 110.9 mmHg; in series [7], “Active”; in series [23], 127.6 mmHg; in series [18] it was “Non-Toxic”. For the same molecule, the outcome in [25], in series [26], in [27] and in series [28] was Active. Moreover, the Diastolic arterial pressure in series [24] is listed as 113.8 mmHg.

These data come from ChEMBL document CHEMBL4334422, “Toxicities and beneficial protection of H2S donors based on nonsteroidal anti-inflammatory drugs” (Medchemcomm, 2019).
